In ChEMBL document CHEMBL4706601, “The endocannabinoid system dual-target ligand N-cycloheptyl-1,2-dihydro-5-bromo-1-(4-fluorobenzyl)-6-methyl-2-oxo-pyridine-3-carboxamide improves disease severity in a mouse model of multiple sclerosis” (Eur J Med Chem, 2020):
Activity calls are given as the source filed them.

Assays:
Cannabinoid receptor 1 = Cannabinoid receptor 1 (Homo sapiens, UniProt P21554); assay: Displacement of [3H]CP55940 from recombinant human CB1R expressed in CHO cell membranes incubated for 90 mins; set-up: species or system Membrane
[1] = target: T1, Monoacylglycerol lipase ABHD6 (Homo sapiens, UniProt Q9BV23); assay: Inhibition of human ABHD6 expressed in HEK293 cells using 2-OG as substrate preincubated for 30 mins followed by substrate addition and measured after 5 mins by liquid scintillation spectroscopy; format: cell-based
T1 sequence (Q9BV23 whole entry): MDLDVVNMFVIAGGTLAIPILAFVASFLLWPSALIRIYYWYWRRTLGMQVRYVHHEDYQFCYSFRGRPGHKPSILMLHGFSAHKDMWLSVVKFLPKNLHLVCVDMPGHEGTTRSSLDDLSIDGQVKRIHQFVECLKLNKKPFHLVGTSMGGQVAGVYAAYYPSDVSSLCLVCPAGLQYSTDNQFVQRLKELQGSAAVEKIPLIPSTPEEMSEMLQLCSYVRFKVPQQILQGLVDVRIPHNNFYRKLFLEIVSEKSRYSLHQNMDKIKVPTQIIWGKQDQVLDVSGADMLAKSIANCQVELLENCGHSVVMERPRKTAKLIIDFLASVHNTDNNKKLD
Summary of the method: (§1)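 Homogenates (40 µg) from HEK293 stably expressing hABHD6 or hABHD12 pre-incubated with compound 30 min at 37 °C in […], 0.1% BSA, pH 7.6; then 10 μM 2-OG for 5 min at 37 °C. Aqueous phase tritium counted after CHCl3:MeOH stop; no-enzyme blanks and non-transfected HEK293 hydrolysis subtracted. Controls WWL70 10 μM, THL 20 μM.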

[2] = target: T2, Fatty-acid amide hydrolase 1 (Homo sapiens, UniProt O00519); assay: Inhibition of FAAH in human U937 cells using [ethanolamine-1-3H]AEA as substrate preincubated for 15 mins followed by substrate addition and measured after 15 mins by liquid scintillation spectroscopy; format: cell-based, U-937
T2 sequence (O00519 whole entry): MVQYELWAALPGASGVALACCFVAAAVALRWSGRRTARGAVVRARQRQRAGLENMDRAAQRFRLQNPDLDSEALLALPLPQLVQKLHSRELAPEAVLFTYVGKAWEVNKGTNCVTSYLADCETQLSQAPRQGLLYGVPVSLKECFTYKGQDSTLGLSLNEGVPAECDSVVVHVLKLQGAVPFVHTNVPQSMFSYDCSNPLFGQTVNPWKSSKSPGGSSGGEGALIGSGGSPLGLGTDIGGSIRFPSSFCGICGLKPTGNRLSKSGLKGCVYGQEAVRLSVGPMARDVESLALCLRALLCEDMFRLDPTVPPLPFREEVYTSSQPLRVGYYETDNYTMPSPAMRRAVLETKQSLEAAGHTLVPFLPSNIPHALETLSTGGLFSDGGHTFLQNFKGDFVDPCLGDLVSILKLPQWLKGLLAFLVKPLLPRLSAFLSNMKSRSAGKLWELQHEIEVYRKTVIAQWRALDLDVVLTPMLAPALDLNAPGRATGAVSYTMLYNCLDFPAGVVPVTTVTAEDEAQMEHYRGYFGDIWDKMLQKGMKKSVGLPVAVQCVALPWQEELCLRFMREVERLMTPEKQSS
Summary of the method: (§2)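 Intact U937 cells, 10^6 per condition, pre-incubated with compound 15 min at 37 °C with shaking (screen at 10 μM; full curves for hits). Substrate: 1 μM AEA with 1 nM [3H]AEA (FAAH) or 10 μM 2-OG with 5 nM [3H]2-OG (MAGL), 15 min at 37 °C. Stopped with CHCl3:MeOH 1:1, aqueous tritium counted; mean ± SD, ≥3 experiments in triplicate.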

Mus musculus [3] = assay: In vivo agonist activity at CB1R in BALB/c mouse assessed as reduction in spontaneous locomotion at 5 mg/kg, ip measured after 1 hr by rotarod test; format: functional, organism-based
Summary of the method: (§3)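 BALB/c mice given 5 mg/kg i.p. in DMSO (20 µL), tested 1 h later. Rectal temperature change from basal; catalepsy by bar test (4 cm bar, 120 s cut-off); locomotion by rotarod latency to fall at 4 rpm (120 s cut-off, 3 trials); analgesia by hot plate at 54-56 °C, first paw lick or shake. n = 5-20 per group.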

Monoglyceride lipase = target: T3, Monoglyceride lipase (Homo sapiens, UniProt Q99685); assay: Inhibition of MAGL in human U937 cells using [glycerol-1,2,3-3H]2-OG as substrate preincubated for 15 mins followed by substrate addition and measured after 15 mins by liquid scintillation spectroscopy; format: cell-based, U-937; summary of the method: as §2
T3 sequence (Q99685 whole entry): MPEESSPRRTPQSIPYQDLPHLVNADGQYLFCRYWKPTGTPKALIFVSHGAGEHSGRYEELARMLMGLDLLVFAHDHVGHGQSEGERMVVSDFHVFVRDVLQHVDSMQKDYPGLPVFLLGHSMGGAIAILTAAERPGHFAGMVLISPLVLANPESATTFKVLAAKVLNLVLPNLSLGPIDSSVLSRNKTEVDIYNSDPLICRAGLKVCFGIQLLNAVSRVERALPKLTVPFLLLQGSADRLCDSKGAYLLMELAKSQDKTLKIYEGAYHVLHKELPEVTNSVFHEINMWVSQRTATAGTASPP

Mus musculus [4] = assay: In vivo agonist activity at CB1R in BALB/c mouse assessed as catalpesy-like behaviour by measuring increase in immobility time at 5 mg/kg, ip measured after 1 hr by bar test; format: functional, organism-based; summary of the method: as §3
Mus musculus [5] = assay: In vivo agonist activity at CB1R in BALB/c mouse assessed as induction of analgesia at 5 mg/kg, ip measured after 1 hr by hotplate test; format: functional, organism-based; summary of the method: as §3
Cannabinoid receptor 2 = Cannabinoid receptor 2 (Homo sapiens, UniProt P34972); assay: Displacement of [3H]CP55940 from recombinant human CB2R expressed in CHO cell membranes incubated for 90 mins; set-up: species or system Membrane
[6] = target: T4, Lysophosphatidylserine lipase ABHD12 (Homo sapiens, UniProt Q8N2K0); assay: Inhibition of human ABHD12 expressed in HEK293 cells using 2-OG as substrate preincubated for 30 mins followed by substrate addition and measured after 5 mins by liquid scintillation spectroscopy; format: cell-based; summary of the method: as §1
T4 sequence (Q8N2K0 whole entry): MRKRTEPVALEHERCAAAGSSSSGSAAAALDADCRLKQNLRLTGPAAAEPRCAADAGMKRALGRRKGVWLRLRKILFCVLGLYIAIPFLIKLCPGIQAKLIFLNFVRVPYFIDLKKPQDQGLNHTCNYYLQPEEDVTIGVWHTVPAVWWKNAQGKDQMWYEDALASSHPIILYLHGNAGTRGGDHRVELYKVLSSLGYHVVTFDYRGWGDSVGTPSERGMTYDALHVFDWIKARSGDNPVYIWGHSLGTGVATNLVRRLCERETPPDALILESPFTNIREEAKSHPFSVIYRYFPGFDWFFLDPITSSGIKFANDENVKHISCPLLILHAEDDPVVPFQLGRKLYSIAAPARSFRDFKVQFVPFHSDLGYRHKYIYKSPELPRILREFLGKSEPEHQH

Mus musculus [7] = assay: In vivo agonist activity at CB1R in BALB/c mouse assessed as reduction in body temperature at 5 mg/kg, ip measured after 1 hr by tetrad test; format: functional, organism-based; summary of the method: as §3

Chain of Cannabinoid receptor 2 (P34972 whole entry): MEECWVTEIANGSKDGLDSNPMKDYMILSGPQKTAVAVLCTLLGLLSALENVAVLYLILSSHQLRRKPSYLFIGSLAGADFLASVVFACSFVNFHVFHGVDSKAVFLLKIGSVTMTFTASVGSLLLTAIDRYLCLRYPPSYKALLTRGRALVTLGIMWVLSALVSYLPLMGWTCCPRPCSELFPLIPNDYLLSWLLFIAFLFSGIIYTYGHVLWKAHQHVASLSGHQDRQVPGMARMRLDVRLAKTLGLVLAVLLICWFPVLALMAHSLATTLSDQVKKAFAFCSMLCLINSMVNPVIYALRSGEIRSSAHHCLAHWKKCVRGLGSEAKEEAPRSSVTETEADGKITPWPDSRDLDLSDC
Chain of Cannabinoid receptor 1 (P21554 whole entry): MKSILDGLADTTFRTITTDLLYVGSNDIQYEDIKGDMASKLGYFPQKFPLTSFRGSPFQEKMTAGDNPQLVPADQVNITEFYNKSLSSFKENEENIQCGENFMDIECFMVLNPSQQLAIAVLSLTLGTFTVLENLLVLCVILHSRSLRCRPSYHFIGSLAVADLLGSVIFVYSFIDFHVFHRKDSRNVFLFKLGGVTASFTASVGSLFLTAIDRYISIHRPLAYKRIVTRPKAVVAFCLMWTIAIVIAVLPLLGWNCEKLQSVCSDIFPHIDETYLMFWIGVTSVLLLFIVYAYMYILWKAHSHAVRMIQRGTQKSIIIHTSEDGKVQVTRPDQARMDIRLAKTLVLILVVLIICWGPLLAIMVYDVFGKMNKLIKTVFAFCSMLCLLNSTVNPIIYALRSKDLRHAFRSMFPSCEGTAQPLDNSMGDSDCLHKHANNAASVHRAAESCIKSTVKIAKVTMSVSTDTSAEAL

Compound	Ki (Cannabinoid receptor 1) [nM]	IC50 [1] [nM]	IC50 [2] [nM]	Activity (Mus musculus [3])	IC50 (Monoglyceride lipase) [nM]	Activity (Mus musculus [4])	Activity (Mus musculus [5])	Ki (Cannabinoid receptor 2) [nM]	IC50 [6] [nM]	Activity (Mus musculus [7])
Cc1c(Br)cc(C(=O)NC2CCCCCC2)c(=O)n1Cc1ccc(F)cc1	2.9	> 10000	5900	Active	> 10000	Active	Active	1.5	> 10000	Active
COc1ccc(-c2cc(C(=O)NC3CCCCCC3)c(=O)n(Cc3ccc(F)cc3)c2C)cc1	9.8	530	2000	inactive	> 10000	inactive	inactive	26.2	> 10000	inactive
